Consider two molecules from ChEMBL document CHEMBL4014334, “BET Bromodomain Inhibitors with One-Step Synthesis Discovered from Virtual Screen” (J Med Chem, 2017).

Structures are written as SMILES. The source made the active and inactive calls. The calls are words filed in the database; no cut-off is given here.

In data set [1] the target is T1, Nucleosome-remodeling factor subunit BPTF (Homo sapiens, UniProt Q12830). The experiment in a line: Binding affinity to 5FW-labeled BPTF (unknown origin) by PrOF NMR spectroscopic analysis. Put shortly: (§1)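 BrdT samples also contain 3 mM DTT. Spectra recorded with compound present and absent at 500 MHz, 90° flip angle, 0.7 s relaxation delay, 0.1 s acquisition, 500 transients. The read-out is broadening or shift of the binding-pocket Trp resonance.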

Data set [2] addresses T2, Bromodomain testis-specific protein (Homo sapiens, UniProt Q58F21). The data set can be described thus: Binding affinity to 5FW-labeled BRDT bromodomain 1 residue (unknown origin) expressed in Escherichia coli BL21(DE3) by PrOF NMR spectroscopic analysis.
Data set [3] addresses T3, Bromodomain-containing protein 4 (Homo sapiens, UniProt O60885). The data set can be described thus: Binding affinity to 5FW-labeled BRD4 bromodomain 1 (unknown origin) expressed in Escherichia coli BL21(DE3) by PrOF NMR spectroscopic analysis. In short, it runs like this: as §1
Data set [4] has as its target T2, Bromodomain testis-specific protein. The data set can be described thus: Binding affinity to 5FW-labeled BRDT bromodomain 1 W50 residue (unknown origin) expressed in Escherichia coli BL21(DE3) by PrOF NMR spectroscopic analysis. Put shortly: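 5FW-BrdT(1) at 40–50 μM in 50 mM Tris, 100 mM NaCl, 3 mM DTT, pH 7.4, 5% D2O. The pocket Trp resonance is followed for broadening and for a new upfield peak as ligand is titrated.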

The target of data set [5] is T3, Bromodomain-containing protein 4. The data set can be described thus: Inhibition of acetylated histone4 (1 to 21 residues) binding to His-tagged BRD4 bromodomain 1 (42 to 168 residues) (unknown origin) expressed in Escherichia coli BL21(DE3) after 1 hr by alpha screen assay. Put shortly:
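Run by Reaction Biology as AlphaScreen of Brd4(1) binding to acetylated histone H4 (1-21) peptide, at a constant 1% DMSO, with a reference BET inhibitor as positive control.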
Background: Alpha assays give light when donor and acceptor beads are brought close together.

The target is the same in data set [6]. The data set can be described thus: Inhibition of BRD4 bromodomain in human MM1S cells assessed as upregulation of p21Cip1 levels up to 10 uM after 6 hrs by Western blot analysis. The data set is classed as cell-based. In short, it runs like this:
(§2)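 MM1.S cells (1×10^6 per well) are treated with increasing inhibitor concentrations for 6 h, then lysed with protease/phosphatase inhibitors and 5 mM EDTA at 4 °C. Lysates are resolved by SDS-PAGE and immunoblotted for c-Myc and p21Cip1, with vinculin as loading reference and chemiluminescent detection.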
In general terms: In western blotting, separated proteins are transferred to a membrane and probed.

Data set [7] deals with T2, Bromodomain testis-specific protein. The experiment in a line: Binding affinity to BRDT bromodomain 1 (29 to 134 residues)(unknown origin) expressed in Escherichia coli BL21(DE3) assessed as change in melting temperature at 150 uM at 25 to 75 degC after 5 mins by SYPRO orange dye based differential scanning fluorimetric analysis. In short, it runs like this: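 DSF with 10 μM BrdT(1) in 50 mM HEPES pH 7.5, 100 mM NaCl, with 5x SYPRO Orange. The 8-point dose range is 1250–9 μM at 2.5% DMSO, run in duplicate. After 5 min at 25 °C, samples are heated from 25 to 75 °C in 0.2 °C steps. Tm is the peak of the negative first derivative. ΔTm is taken against the DMSO control. Plates with Z' below 0.5 are excluded.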
(In general: In DSF a fluorescence change marks the thermal transition of the protein.)

Data set [8] has the same target. The experiment in a line: Binding affinity to human BRDT bromodomain 1 (21 to 137 residues) expressed in bacterial expression system by q-PCR-based bromoscan assay. Put shortly: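 BromoScan direct titration against BrdT(1), giving a dissociation constant Kd.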
The target of data set [9] is Bromodomain and WD repeat-containing protein 1 (Homo sapiens) (UniProt Q9NSI6). The experiment in a line: Inhibition of human WDR9 bromodomain 2 (1310 to 1430 residues) expressed bacterial expression system at 20 uM by bromoscan assay.
Data set [10] concerns the target T3, Bromodomain-containing protein 4. The experiment in a line: Inhibition of biotin-labeled (+)-JQ1 binding to His-tagged BRD4 bromodomain 1 (42 to 168 residues) (unknown origin) expressed in Escherichia coli BL21(DE3) after 1 hr by alpha screen assay. In short, it runs like this: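 AlphaScreen in 50 mM HEPES, 150 mM NaCl, 0.01% Tween-20, 0.1% BSA, pH 7.4. Final concentrations are His-Brd4(1) 0.020 μM, biotinylated JQ1 probe 0.010 μM, and Ni acceptor and streptavidin donor beads each at 10 μg/ml. Compounds are added as a 10-point 1:√10 dilution. Plates are incubated 1 h at room temperature in low light.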

Data set [11] deals with SWI/SNF-related matrix-associated actin-dependent regulator of chromatin subfamily A member 2 (Homo sapiens) (UniProt P51531). The data set can be described thus: Inhibition of human SMARCA2 bromodomain (1337 to 1486 residues) expressed bacterial expression system at 20 uM by bromoscan assay.
Data set [12] concerns the target T3, Bromodomain-containing protein 4. The experiment in a line: Inhibition of BI-BODIPY binding to BRD4 bromodomain 1 (42 to 168 residues)(unknown origin) expressed in Escherichia coli BL21(DE3) by fluorescence anisotropy assay. In short, it runs like this:
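Competition fluorescence anisotropy in 50 mM Tris, 100 mM NaCl, pH 7.4, 4 mM CHAPS, 0.5% DMSO; BrdT also contains 3 mM DTT. Tracer BI-BODIPY is at 0.025 μM. Protein is set at the level giving 80% tracer bound. Ex 485/em 535. A four-parameter IC50 is converted to Ki by a Cheng-Prusoff variant, from ≥3 independent experiments.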

Data set [13] concerns the target T2, Bromodomain testis-specific protein. The data set can be described thus: Inhibition of biotin-labeled (+)-JQ1 binding to His-tagged BRDT bromodomain 1 (29 to 134 residues) (unknown origin) expressed in Escherichia coli BL21(DE3) after 1 hr by alpha screen assay. In short, it runs like this:
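Competition AlphaScreen: His-BrdT(1) 0.020 μM with Ni-acceptor beads 10 μg/ml and biotinylated probe 0.010 μM, in 50 mM HEPES, 150 mM NaCl, 0.01% Tween-20, 0.1% BSA, pH 7.4. Compounds pin-transferred as a 10-point 1:√10 dilution, then streptavidin donor beads 10 μg/ml added. Incubation 1 h at room temperature in low light.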

In data set [14] the target is T3, Bromodomain-containing protein 4. The data set can be described thus: Binding affinity to 5FW-labeled BRD4 bromodomain 1 (unknown origin) expressed in Escherichia coli BL21(DE3) up to 50 uM in presence of serum by PrOF NMR spectroscopic analysis.
Data set [15] is described as follows: Stability in DMSO at -20 degC by ESI-MS analysis. The data set is classed as physicochemical.
Data set [16] deals with T3, Bromodomain-containing protein 4. The data set can be described thus: Binding affinity to human BRD4 bromodomain 1 (44 to 168 residues) expressed in bacterial expression system by qPCR-based bromoscan assay.
The target in data set [17] is T2, Bromodomain testis-specific protein. The data set can be described thus: Inhibition of BRDT bromodomain 2 (unknown origin) by fluorescence anisotropy assay.
Data set [18] deals with T3, Bromodomain-containing protein 4. The experiment in a line: Binding affinity to 5FW-labeled BRD4 bromodomain 1 (unknown origin) expressed in Escherichia coli BL21(DE3) up to 50 uM by PrOF NMR spectroscopic analysis. Put shortly: as §1
Data set [19] addresses T1, Nucleosome-remodeling factor subunit BPTF. The experiment in a line: Binding affinity to 5FW-labeled BPTF (unknown origin) up to 500 uM by PrOF NMR spectroscopic analysis. In short, it runs like this:
as §1

Data set [20] deals with T2, Bromodomain testis-specific protein. The experiment in a line: Inhibition of BI-BODIPY binding to BRDT bromodomain 1 (29 to 134 residues) (unknown origin) expressed in Escherichia coli BL21(DE3) by fluorescence anisotropy assay.
Data set [21] deals with MM1.S. The data set can be described thus: Cytotoxicity against human MM1S cells assessed as reduction in cell viability up to 10 uM after 72 hrs by MTT assay. It counts as functional, cell-based. Put shortly:
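MM1.S cells are grown in RPMI-1640 with 10% FBS at 37 °C and 5% CO2. About 20,000 cells per well are exposed to compound or 0.1% DMSO vehicle for 72 h, with 6 replicates per concentration. MTT (2 mg/ml) is added for 3 h at 37 °C and formazan is dissolved in DMSO. A540 is read and IC50 is fitted.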

The target of data set [22] is T3, Bromodomain-containing protein 4. The data set can be described thus: Inhibition of BRD4 bromodomain in human MM1S cells assessed as reduction in c-Myc levels up to 10 uM after 6 hrs by Western blot analysis. It counts as cell-based. Put shortly:
as §2

The target in data set [23] is Histone acetyltransferase p300 (Homo sapiens) (UniProt Q09472). The data set can be described thus: Inhibition of human P300 bromodomain (1040 to 1161 residues) expressed bacterial expression system at 20 uM by bromoscan assay.
Data set [24] has as its target CREB-binding protein (Homo sapiens) (UniProt Q92793). The experiment in a line: Inhibition of human CBP bromodomain (1081 to 1197 residues) expressed bacterial expression system at 20 uM by bromoscan assay.

Chain of Bromodomain and WD repeat-containing protein 1 (Homo sapiens) (Q9NSI6 whole entry, the tested form may be a part): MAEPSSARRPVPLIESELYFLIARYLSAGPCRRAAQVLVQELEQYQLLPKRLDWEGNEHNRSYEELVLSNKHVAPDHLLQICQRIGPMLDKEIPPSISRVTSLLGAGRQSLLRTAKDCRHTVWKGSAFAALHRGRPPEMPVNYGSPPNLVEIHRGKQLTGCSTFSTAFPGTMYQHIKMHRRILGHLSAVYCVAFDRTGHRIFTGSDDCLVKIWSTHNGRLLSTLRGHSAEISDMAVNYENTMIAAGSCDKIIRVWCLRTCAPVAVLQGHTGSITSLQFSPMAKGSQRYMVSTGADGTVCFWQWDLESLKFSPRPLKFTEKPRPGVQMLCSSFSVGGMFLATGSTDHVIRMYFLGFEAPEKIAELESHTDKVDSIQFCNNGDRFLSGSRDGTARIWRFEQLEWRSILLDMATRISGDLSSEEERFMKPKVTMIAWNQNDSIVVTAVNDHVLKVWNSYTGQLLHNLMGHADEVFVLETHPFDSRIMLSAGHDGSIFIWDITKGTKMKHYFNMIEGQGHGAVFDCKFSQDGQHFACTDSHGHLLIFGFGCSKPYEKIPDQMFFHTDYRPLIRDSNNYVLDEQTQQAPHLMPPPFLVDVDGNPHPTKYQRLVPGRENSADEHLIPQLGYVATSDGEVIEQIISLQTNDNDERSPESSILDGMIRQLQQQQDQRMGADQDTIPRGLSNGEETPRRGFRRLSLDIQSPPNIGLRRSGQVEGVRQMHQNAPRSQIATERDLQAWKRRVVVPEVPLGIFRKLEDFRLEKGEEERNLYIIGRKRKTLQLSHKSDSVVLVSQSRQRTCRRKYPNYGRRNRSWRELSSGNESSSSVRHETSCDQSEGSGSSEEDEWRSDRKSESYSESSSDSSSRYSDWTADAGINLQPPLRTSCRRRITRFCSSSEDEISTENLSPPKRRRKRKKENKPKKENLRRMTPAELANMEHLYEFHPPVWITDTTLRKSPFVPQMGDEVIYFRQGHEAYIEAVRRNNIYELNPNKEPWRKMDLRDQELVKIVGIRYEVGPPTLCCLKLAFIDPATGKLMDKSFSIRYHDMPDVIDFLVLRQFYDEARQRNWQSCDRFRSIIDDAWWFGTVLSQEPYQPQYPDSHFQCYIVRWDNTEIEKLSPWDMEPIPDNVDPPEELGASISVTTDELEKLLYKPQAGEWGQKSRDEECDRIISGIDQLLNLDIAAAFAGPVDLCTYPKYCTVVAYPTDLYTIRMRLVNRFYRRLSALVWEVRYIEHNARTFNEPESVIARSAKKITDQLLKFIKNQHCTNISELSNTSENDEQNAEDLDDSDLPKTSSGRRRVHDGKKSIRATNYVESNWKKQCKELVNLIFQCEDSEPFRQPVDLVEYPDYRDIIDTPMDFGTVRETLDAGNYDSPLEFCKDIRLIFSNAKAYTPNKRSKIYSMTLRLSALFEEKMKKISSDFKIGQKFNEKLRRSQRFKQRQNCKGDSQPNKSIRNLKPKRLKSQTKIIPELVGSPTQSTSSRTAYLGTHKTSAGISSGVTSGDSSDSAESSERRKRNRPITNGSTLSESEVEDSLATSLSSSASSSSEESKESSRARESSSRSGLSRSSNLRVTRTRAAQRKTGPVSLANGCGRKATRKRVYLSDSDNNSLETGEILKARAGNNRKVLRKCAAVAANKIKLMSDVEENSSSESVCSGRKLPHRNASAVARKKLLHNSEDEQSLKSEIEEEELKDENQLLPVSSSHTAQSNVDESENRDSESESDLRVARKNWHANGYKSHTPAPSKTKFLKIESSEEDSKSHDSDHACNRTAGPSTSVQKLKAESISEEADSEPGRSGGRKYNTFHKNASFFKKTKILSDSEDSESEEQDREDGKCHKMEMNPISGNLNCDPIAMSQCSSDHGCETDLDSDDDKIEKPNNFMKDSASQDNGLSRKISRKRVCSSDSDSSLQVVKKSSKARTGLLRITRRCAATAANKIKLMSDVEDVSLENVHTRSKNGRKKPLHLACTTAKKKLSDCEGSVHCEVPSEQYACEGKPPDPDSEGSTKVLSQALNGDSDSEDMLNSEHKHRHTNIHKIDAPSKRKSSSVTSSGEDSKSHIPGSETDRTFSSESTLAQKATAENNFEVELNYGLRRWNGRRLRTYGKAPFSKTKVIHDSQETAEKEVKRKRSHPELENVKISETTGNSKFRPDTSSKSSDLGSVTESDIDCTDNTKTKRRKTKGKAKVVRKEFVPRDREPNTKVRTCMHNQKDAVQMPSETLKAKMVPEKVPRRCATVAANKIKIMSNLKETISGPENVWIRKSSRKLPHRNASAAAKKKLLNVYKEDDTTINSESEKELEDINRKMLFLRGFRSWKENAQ
Chain of SWI/SNF-related matrix-associated actin-dependent regulator of chromatin subfamily A member 2 (Homo sapiens) (P51531 whole entry, the tested form may be a part): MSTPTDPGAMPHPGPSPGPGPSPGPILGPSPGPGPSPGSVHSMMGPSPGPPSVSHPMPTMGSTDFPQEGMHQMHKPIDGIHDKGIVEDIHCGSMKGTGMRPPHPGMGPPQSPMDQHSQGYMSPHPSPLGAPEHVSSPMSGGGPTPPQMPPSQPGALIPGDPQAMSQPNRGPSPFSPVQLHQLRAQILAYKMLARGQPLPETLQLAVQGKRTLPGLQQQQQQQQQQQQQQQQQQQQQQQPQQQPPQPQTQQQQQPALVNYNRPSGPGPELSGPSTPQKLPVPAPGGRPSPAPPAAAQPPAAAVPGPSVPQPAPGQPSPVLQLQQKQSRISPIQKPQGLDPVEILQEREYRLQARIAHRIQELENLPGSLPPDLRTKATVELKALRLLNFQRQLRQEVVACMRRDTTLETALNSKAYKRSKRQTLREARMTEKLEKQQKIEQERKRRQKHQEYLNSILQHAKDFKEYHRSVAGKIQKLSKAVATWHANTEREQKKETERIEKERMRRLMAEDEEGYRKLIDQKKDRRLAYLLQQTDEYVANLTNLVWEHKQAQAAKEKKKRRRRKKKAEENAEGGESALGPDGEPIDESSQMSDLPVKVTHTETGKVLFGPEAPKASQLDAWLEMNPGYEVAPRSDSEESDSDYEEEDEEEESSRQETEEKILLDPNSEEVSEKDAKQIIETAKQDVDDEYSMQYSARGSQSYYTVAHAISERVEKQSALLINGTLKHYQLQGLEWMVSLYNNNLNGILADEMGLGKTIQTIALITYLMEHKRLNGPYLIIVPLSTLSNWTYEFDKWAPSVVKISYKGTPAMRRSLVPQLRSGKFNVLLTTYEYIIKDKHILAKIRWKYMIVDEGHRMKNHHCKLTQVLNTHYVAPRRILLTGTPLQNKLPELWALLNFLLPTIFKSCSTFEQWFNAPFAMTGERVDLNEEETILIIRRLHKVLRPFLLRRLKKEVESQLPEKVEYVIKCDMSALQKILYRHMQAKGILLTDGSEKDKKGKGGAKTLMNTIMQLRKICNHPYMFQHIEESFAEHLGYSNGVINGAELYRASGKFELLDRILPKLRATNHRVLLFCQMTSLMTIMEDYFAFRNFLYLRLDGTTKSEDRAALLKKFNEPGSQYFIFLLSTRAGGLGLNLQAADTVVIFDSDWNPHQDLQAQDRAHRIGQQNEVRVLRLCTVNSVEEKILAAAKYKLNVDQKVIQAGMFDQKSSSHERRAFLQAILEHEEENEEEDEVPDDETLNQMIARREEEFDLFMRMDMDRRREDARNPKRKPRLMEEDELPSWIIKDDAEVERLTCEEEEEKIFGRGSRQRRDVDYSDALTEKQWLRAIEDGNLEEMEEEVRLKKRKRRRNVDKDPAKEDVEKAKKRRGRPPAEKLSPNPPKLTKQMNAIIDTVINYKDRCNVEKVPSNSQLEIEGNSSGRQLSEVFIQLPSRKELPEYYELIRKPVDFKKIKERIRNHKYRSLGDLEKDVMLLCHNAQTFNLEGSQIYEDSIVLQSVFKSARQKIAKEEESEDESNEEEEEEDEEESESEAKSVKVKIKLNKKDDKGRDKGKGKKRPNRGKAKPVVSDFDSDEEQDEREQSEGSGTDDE

As usually defined, the Kd is a measure of binding affinity in units of concentration. `CCn1c(N)cc(=O)[nH]c1=O`: the Kd in data set [1] stood at 6800 µM; in data set [2] it was 1500 µM; in data set [3], 660 µM; in data set [4], 1500 µM.

A word on the IC50: it is the concentration that inhibits the measured activity by half. Read a low IC50 as inhibition by little substance. What is called inhibition is the drop in the measured response relative to a control, in per cent. As usually defined, the ΔTm is the shift of the melting midpoint relative to a reference. A word on the Ki: it is a measure of affinity in units of concentration, obtained from inhibition or displacement. A low value points to higher affinity. Take `CCn1c2c(c(=O)[nH]c1=O)C(c1ccc(C)cc1)C1=C(COC1=O)N2` (stereo not given): the IC50 turned out to be 0.9 µM in data set [5], 1 µM in [10], 2.3 µM in data set [13] and 5.2 µM in [20]. The inhibition result in data set [6] and in [22] was “inactive” throughout. Besides, in data set [7], the ΔTm was found to be 4.8 °C. The Kd in data set [8] was found to be 1.6 µM; in [16], 0.84 µM. In addition, the inhibition in [9] was found to be 72%; in data set [11] it was 71%; in data set [23], 66%; in data set [24], 68%. The inhibition constant (Ki) in data set [12] was 0.37 µM; in [17], no more than 0.45 µM; in [20] it was 0.69 µM. Besides, the outcome in data set [14] and in data set [18] was Active. The Stability entry in data set [15] was “Stable”. For the same molecule, the result in [19] and in [21] was inactive.
